Experimental data: ChEMBL document CHEMBL3421570, “Combinatorial Libraries As a Tool for the Discovery of Novel, Broad-Spectrum Antibacterial Agents Targeting the ESKAPE Pathogens” (J Med Chem, 2015)
Values after ≈ are worked out from the molar mass of the structure shown. Active and inactive are the calls of the source. The calls are words filed in the database; no cut-off is given here.

Key:
[1] = system: Pseudomonas aeruginosa; assay: Antimicrobial activity against Pseudomonas aeruginosa assessed as inhibition of microbial growth at 100 uM after 24 hrs; type: functional, organism-based
Outline: (§1)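 Broth microdilution single-concentration read: overnight cultures diluted 1:1000, compound in DMF (≤2.0%) added, 37°C for 24 h, growth inhibition scored visually by lack of turbidity; triplicate. Gram-positives grown in TSB, Gram-negatives in LB.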

[2] = system: Klebsiella pneumoniae; assay: Bactericidal activity against Klebsiella pneumoniae after 24 hrs; type: functional
[3] = system: Enterococcus faecium; assay: Antimicrobial activity against Enterococcus faecium assessed as inhibition of microbial growth after 24 hrs; type: functional
Outline: (§2)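 Broth microdilution against multidrug-resistant clinical ESKAPE isolates. Overnight cultures (TSB for Gram-positives, LB for Gram-negatives) diluted 1:1000 in fresh medium, compound in DMF (≤2.0% DMF) added at decreasing concentrations, 37°C.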

[4] = system: Acinetobacter baumannii; assay: Antimicrobial activity against Acinetobacter baumannii assessed as inhibition of microbial growth after 24 hrs; type: functional; outline: as §2
[5] = system: Pseudomonas aeruginosa; assay: Induction of spontaneous mutation in Pseudomonas aeruginosa at 2 to 10 MIC; type: functional, organism-based; conditions: 2 to 10 x MIC
[6] = system: Staphylococcus aureus; assay: Effect on bacterial density of methicillin-resistant Staphylococcus aureus at MIC measured over 2 hrs period by time kill assay; type: functional, organism-based
[7] = Selectivity index, ratio of IC50 for human A549 cells to MIC for Enterobacter cloacae
[8] = Selectivity index, ratio of IC50 for human A549 cells to MIC for Staphylococcus aureus
[9] = system: Acinetobacter baumannii; assay: Induction of spontaneous mutation in Acinetobacter baumannii at 2 to 10 MIC; type: functional, organism-based
[10] = system: Staphylococcus aureus; assay: Ratio of MIC for Staphylococcus aureus measured after 8 cycle passage to MIC for wild type Staphylococcus aureus; type: functional
[11] = system: Enterococcus faecium; assay: Antimicrobial activity against Enterococcus faecium assessed as inhibition of microbial growth at 45 uM after 24 hrs; type: functional, organism-based; outline: as §1
[12] = system: Staphylococcus aureus; assay: Antimicrobial activity against Staphylococcus aureus USA300 strain FPR3757 infected in mouse model of lethal peritonitis assessed as mouse survival at 2 uM, im dosed 1 hr post infection and measured after 5 days post infection; type: functional, organism-based
Outline: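 Mice, six per group, infected i.p. with 1 × 10^8 CFU ml−1 S. aureus USA300 FPR3757 in PBS with 5% mucin. Compound given i.m. at 2 μM 1 h later; vehicle 45% w/v (2-hydroxypropyl)-β-cyclodextrin in water i.v.; vancomycin i.v. as control. Monitored twice daily for 5 days, pre-moribund animals euthanized. Survival compared by log-rank test.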

[13] = Induction of hemolysis in human RBC at 10 uM incubated for 15 mins; type: cell-based, Erythrocyte; conditions: red blood cells, read-out: Activity
Outline: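 Human RBCs from whole blood, resuspended 20% v/v in HA buffer (NaCl, CaCl2), compound 10 μM, 15 min at 37°C. Centrifuged 5,500 g for 1 min, supernatant OD543 read. Percent hemolysis against DMF vehicle (0%) and 1.0% Triton X-100 (100%); triplicate.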

[14] = system: Klebsiella pneumoniae; assay: Antimicrobial activity against Klebsiella pneumoniae assessed as inhibition of microbial growth after 24 hrs; type: functional; outline: as §2
[15] = system: Staphylococcus aureus; assay: Antimicrobial activity against Staphylococcus aureus assessed as inhibition of microbial growth after 24 hrs; type: functional; outline: as §2
[16] = system: Staphylococcus aureus; assay: Bactericidal activity against methicillin-resistant Staphylococcus aureus assessed as cell survival recovery at MIC measured after drug wash out after 120 mins by time kill assay; type: functional
Outline: (§3)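 MRSA from stationary phase was regrown 3 h in TSB and seeded at OD600 0.5. […] After 120 min, cells were centrifuged and washed, serially diluted and plated for CFU. Percent recovery is relative to no-drug controls.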

[17] = system: Acinetobacter baumannii; assay: Antibiofilm activity against Acinetobacter baumannii incubated for 24 hrs followed by biofilm resuspension in PBS and measured after 24 hrs; type: functional
Outline: (§4)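 Biofilms grown 24 h in 96-well plates from overnight cultures standardized to OD600 0.5 in fresh medium (human serum only for S. aureus; TSB for Gram-positives, LB for Gram-negatives). Medium then replaced with fresh medium containing a concentration range above and below MIC, 37°C overnight. After 24 h biofilm resuspended in PBS, serially diluted, plated in duplicate, CFU counted after 24 h at 37°C. Activity relative to untreated; three technical replicates; MBEC50 reported.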

[18] = system: Enterobacter cloacae; assay: Antibiofilm activity against Enterobacter cloacae incubated for 24 hrs followed by biofilm resuspension in PBS and measured after 24 hrs; type: functional; outline: as §4
[19] = system: Staphylococcus aureus; assay: Antimicrobial activity against Staphylococcus aureus assessed as inhibition of microbial growth at 45 uM after 24 hrs; type: functional, organism-based; outline: as §1
[20] = system: Staphylococcus aureus; assay: Bactericidal activity against methicillin-resistant Staphylococcus aureus at MIC measured after drug wash out after 120 mins by time kill assay; type: functional; outline: as §3
[21] = Selectivity index, ratio of IC50 for human A549 cells to MIC for Enterococcus faecium
[22] = Selectivity index, ratio of IC50 for human A549 cells to MIC for Pseudomonas aeruginosa
[23] = system: A549; assay: Cytotoxicity against human A549 cells after 48 hrs by MTT assay; type: cell-based; conditions: A549, 48 h
Outline: (§5)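 A549 cells grown in F-12K with L-glutamine, 10% FBS, 1% penicillin-streptomycin, seeded at 1.0 × 10^5 ml−1, allowed to adhere 24 h (37°C, 5% CO2), then exposed to compound in 45% w/v (2-hydroxypropyl)-β-cyclodextrin vehicle for 48 h. MTT 4 h, formazan solubilized in DMSO, absorbance 540 nm. Percent recovery versus vehicle-only; IC50 derived; at least three independent experiments.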

[24] = Selectivity index, ratio of IC50 for human A549 cells to MIC for Klebsiella pneumoniae
[25] = Cytotoxicity against human A549 cells assessed as cell viability recovery up to 125 uM after 48 hrs by MTT assay; type: cell-based; conditions: read-out: Activity; outline: as §5
[26] = Cytotoxicity against human A549 cells assessed as cell viability recovery at 225 uM after 48 hrs by MTT assay; type: cell-based; conditions: read-out: Activity; outline: as §5
[27] = system: Acinetobacter baumannii; assay: Bactericidal activity against Acinetobacter baumannii after 24 hrs; type: functional
[28] = system: Enterobacter cloacae; assay: Bactericidal activity against Enterobacter cloacae after 24 hrs; type: functional
[29] = system: Enterobacter cloacae; assay: Antimicrobial activity against Enterobacter cloacae assessed as inhibition of microbial growth after 24 hrs; type: functional; outline: as §2
[30] = system: Pseudomonas aeruginosa; assay: Antimicrobial activity against Pseudomonas aeruginosa assessed as inhibition of microbial growth after 24 hrs; type: functional; outline: as §2
[31] = system: Klebsiella pneumoniae; assay: Antibiofilm activity against Klebsiella pneumoniae incubated for 24 hrs followed by biofilm resuspension in PBS and measured after 24 hrs; type: functional; outline: as §4
[32] = system: Pseudomonas aeruginosa; assay: Antimicrobial activity against Pseudomonas aeruginosa assessed as inhibition of microbial growth at 45 uM after 24 hrs; type: functional, organism-based; outline: as §1
[33] = system: Pseudomonas aeruginosa; assay: Antimicrobial activity against Pseudomonas aeruginosa isolate 1420 assessed as inhibition of microbial growth at 2 uM after 24 hrs; type: functional, organism-based
[34] = system: Staphylococcus aureus; assay: Bactericidal activity against Staphylococcus aureus after 24 hrs; type: functional
[35] = system: Enterococcus faecium; assay: Bactericidal activity against Enterococcus faecium after 24 hrs; type: functional
[36] = system: Staphylococcus aureus; assay: Antibiofilm activity against Staphylococcus aureus incubated for 24 hrs followed by biofilm resuspension in PBS and measured after 24 hrs; type: functional; outline: as §4
[37] = system: Staphylococcus aureus; assay: Induction of spontaneous mutation in Staphylococcus aureus at 2 to 10 MIC; type: functional, organism-based
[38] = system: Acinetobacter baumannii; assay: Antimicrobial activity against Acinetobacter baumannii assessed as inhibition of microbial growth at 45 uM after 24 hrs; type: functional, organism-based; outline: as §1
[39] = system: Enterobacter cloacae; assay: Induction of spontaneous mutation in Enterobacter cloacae at 2 to 10 MIC; type: functional, organism-based
[40] = system: Pseudomonas aeruginosa; assay: Bactericidal activity against Pseudomonas aeruginosa after 24 hrs; type: functional
[41] = system: Klebsiella pneumoniae; assay: Antimicrobial activity against Klebsiella pneumoniae assessed as inhibition of microbial growth at 45 uM after 24 hrs; type: functional, organism-based; outline: as §1
[42] = system: Enterobacter cloacae; assay: Antimicrobial activity against Enterobacter cloacae assessed as inhibition of microbial growth at 45 uM after 24 hrs; type: functional, organism-based; outline: as §1
[43] = system: Pseudomonas aeruginosa; assay: Antibiofilm activity against Pseudomonas aeruginosa incubated for 24 hrs followed by biofilm resuspension in PBS and measured after 24 hrs; type: functional; outline: as §4
[44] = Selectivity index, ratio of IC50 for human A549 cells to MIC for Acinetobacter baumannii
[45] = system: Pseudomonas aeruginosa; assay: Antimicrobial activity against Pseudomonas aeruginosa isolate 1420 assessed as inhibition of microbial growth at 2 uM in presence of 100 uM efflux pump inhibitor reserpine after 24 hrs; type: functional, organism-based
[46] = system: Enterococcus faecium; assay: Induction of spontaneous mutation in Enterococcus faecium at 2 to 10 MIC; type: functional, organism-based
[47] = system: Klebsiella pneumoniae; assay: Induction of spontaneous mutation in Klebsiella pneumoniae at 2 to 10 MIC; type: functional, organism-based
[48] = system: Enterococcus faecium; assay: Antibiofilm activity against Enterococcus faecium incubated for 24 hrs followed by biofilm resuspension in PBS and measured after 24 hrs; type: functional; outline: as §4

With `COC(=O)[C@H]1[C@H]2C[C@@H]3c4[nH]c5cc(OC)ccc5c4CCN3C[C@H]2C[C@@H](OC(=O)c2cc(OC)c(OC)c(OC)c2)[C@@H]1OC` the “growth inhibition (GI)” value [1] was “inactive”.
With `CCCCCCCN1C(=N)N(CCCC[C@H]2CNC(=N)N2CCc2cccc(C(F)(F)F)c2)C[C@@H]1CCCC` the MBC90 [2] was 2.4 µM (≈ 1.32 µg/mL), the MIC [3] was 1.6 µM and the MIC [4] was 1.6 µM. The Activity [5] was “inactive”, the Activity [6] was “inactive” and the “Selectivity Index” value [7] was 100. The “Selectivity Index” value [8] was 100, the Activity [9] was “inactive” and the Ratio [10] was 2. The “growth inhibition (GI)” value [11] was “Active”, the Activity [12] was “Active” and the hemolysis at 0.25 h, 10 µM [13] was 0.34%. For the same compound, the MIC [14] was 1.6 µM, the MIC [15] was 1.6 µM and the Survival [16] was 0.2%. For the same compound, the MBEC50 [17] was 15 µM, the MBEC50 [18] was 13 µM and the “growth inhibition (GI)” value [19] was “Active”. For the same compound, the “fold change (FC)” value [20] was 2.5, the “Selectivity Index” value [21] was 100 and the “Selectivity Index” value [22] was 100. For the same compound, the IC50 [23] was 164 µM, the “Selectivity Index” value [24] was 100 and the viability at 48 h [25] was greater than 63%. For the same compound, the viability at 48 h, 225 µM [26] was 40%, the MBC90 [27] was 3.1 µM (≈ 1.71 µg/mL) and the MBC90 [28] was 3.1 µM (≈ 1.71 µg/mL). For the same compound, the MIC [29] was 1.6 µM, the MIC [30] was 1.6 µM and the MBEC50 [31] was 7 µM. For the same compound, the “growth inhibition (GI)” value [32] was “Active”, the “growth inhibition (GI)” value [33] was “inactive” and the MBC90 [34] was 3.1 µM (≈ 1.71 µg/mL). For the same compound, the MBC90 [35] was 1.9 µM (≈ 1.05 µg/mL), the MBEC50 [36] was 14 µM and the Activity [37] was “inactive”. The “growth inhibition (GI)” value [38] was “Active”, the Activity [39] was “inactive” and the MBC90 [40] was 4 µM (≈ 2.2 µg/mL). For the same compound, the “growth inhibition (GI)” value [41] was “Active”, the “growth inhibition (GI)” value [42] was “Active” and the MBEC50 [43] was 20 µM. The “Selectivity Index” value [44] was 100, the “growth inhibition (GI)” value [45] was “Active” and the Activity [46] was “inactive”. For the same compound, the Activity [47] was “inactive” and the MBEC50 [48] was 39 µM.
